Laboratory results as given in ChEMBL document CHEMBL1126875, “Synthesis and LTB4 receptor antagonist activities of the naturally occurring LTB4 receptor antagonist Leucettamine A and related analogues” (J Med Chem, 1993).

Tests used:
[1] = target: T1, Leukotriene B4 receptor 1 (Homo sapiens, UniProt Q15722); test: Binding affinity against Leukotriene B4 receptor on intact differentiated U-937 cells in competitive binding assay with [3H]LTB4; assay type: cell-based
Outline: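 Differentiated U-937 cells (1.3% DMSO, 3–4 days), washed; 10⁶ intact cells incubated in HBSS with 0.1% ovalbumin and 0.2 nM [³H]LTB₄, 20 min at 0 °C. Nonspecific binding defined with 1 μM unlabeled LTB₄. Filtration then scintillation counting. IC₅₀ converted to Ki by Cheng–Prusoff.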

U-937 [2] = test: Inhibition of [3H]LTB4 binding in whole cells; conditions: Homo sapiens
U-937 [3] = test: Inhibition of [3H]LTB4 binding in whole cells (U-937); conditions: Homo sapiens
[4] = target: T1, Leukotriene B4 receptor 1; test: Binding affinity against Leukotriene B4 receptor on U-937 cell membrane preparations in competitive binding assay with [3H]LTB4

T1 sequence (Q15722 whole entry): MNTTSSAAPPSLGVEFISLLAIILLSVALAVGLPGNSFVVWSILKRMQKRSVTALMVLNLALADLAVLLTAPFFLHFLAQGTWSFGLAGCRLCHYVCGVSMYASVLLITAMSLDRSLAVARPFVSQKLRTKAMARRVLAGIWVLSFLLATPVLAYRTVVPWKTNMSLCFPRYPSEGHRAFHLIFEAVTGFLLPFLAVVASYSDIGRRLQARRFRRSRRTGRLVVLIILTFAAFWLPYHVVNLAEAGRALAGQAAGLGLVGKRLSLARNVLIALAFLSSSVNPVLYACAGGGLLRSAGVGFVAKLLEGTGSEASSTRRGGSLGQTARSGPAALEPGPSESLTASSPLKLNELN

SMILES	Ki [1] [µM]	IC50 (U-937 [2]) [µM]	IC50 (U-937 [3]) [µM]	Ki [4] [nM]
Cn1c(N)nc(Cc2ccccc2)c1Cc1ccccc1	19	30	–	–
Cn1c(N)nc(Cc2ccc(CCCCO)cc2)c1Cc1ccccc1	2.4	3.8	–	–
Cn1cc(Cc2ccccc2)nc1N	–	> 100	–	–
CCCCCCn1c(N)nc(Cc2ccccc2)c1Cc1ccccc1	–	–	> 100	–
COc1cccc(Cc2nc(N)n(C)c2Cc2ccccc2)c1	27	40	–	–
Nc1nc(Cc2ccccc2)c(Cc2ccccc2)[nH]1	9	13	–	–
Cc1[nH]c(N)nc1Cc1ccccc1	–	> 100	–	–
COc1ccc(/C=C/CCCCOc2ccc(C(=O)c3cccc(C(=O)O)c3)cc2CCC(=O)O)cc1	–	–	–	360
Cn1c(N)nc(Cc2ccc3c(c2)OCO3)c1Cc1ccc2c(c1)OCO2 [LEUCETTAMINE A]	3.5	5.2	–	–
